These results are taken from ChEMBL document CHEMBL5674882, “Benzolactam-related compounds promote apoptosis of HIV-infected human cells via protein kinase C-induced HIV latency reversal” (J Biol Chem, 2019).

Data set [1] can be described thus: Toxicity in human A3.01 cells assessed as reduction in cell viability after 48 hrs by WST8 assay. It is filed as cell-based. A digest of the protocol:
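Parental, uninfected lines (A3.01 for ACH-2, U937 for U1) at 5 × 10^5 cells/ml cultured with or without drug. Viable cells read at 48 h (day 2) and expressed as % of untreated control. CC50 taken as the concentration lowering viability by 50%.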
In general terms: Tetrazolium assays rely on reduction of a dye to a coloured formazan, in cell work by metabolically active cells.

For data set [2], the target named is T1, Protein kinase C (PKC) (Homo sapiens) (UniProt O94806+P41743+P17252+P05129+Q05655+P05771+Q05513+Q02156+P24723+Q15139+Q04759). Nature of the data set: Activation of PKC in human J-Lat 10.6 cells infected with latent HIV-1 assessed as reversal of HIV-1 latency by measuring increase of GFP-positive cells at 100 to 400 nM in presence of 1 uM SAHA incubated for 24 hrs by flow cytometry. It is filed as cell-based. Conditions: filed as activator, dose 100-400 nM.

The target in data set [3] is T1, Protein kinase C (PKC) (Homo sapiens). Nature of the data set: Activation of PKC in human J-Lat 10.6 cells infected with latent HIV-1 assessed as reversal of HIV-1 latency by measuring increase of GFP-positive cells at 100 to 400 nM in presence of 10 nM Panobinostat incubated for 24 hrs by flow cytometry. It is filed as cell-based. Conditions: filed as activator, dose 100-400 nM. In general terms: Flow cytometry measures light scatter and fluorescence of single cells or particles in a stream.

The target is the same in data set [4]. Nature of the data set: Activation of PKC in human J-Lat 10.6 cells infected with latent HIV-1 assessed as reversal of HIV-1 latency by measuring increase of GFP-positive cells at 400 nM incubated for 24 hrs by flow cytometry. The class given is cell-based. Conditions: filed as activator.
The target is the same in data set [5]. Nature of the data set: Synergistic activation of PKC in human U1 cells infected with latent HIV-1 assessed as reversal of HIV-1 latency by measuring increase in p24 antigen level at 50 nM incubated for 48 hrs in presence of 100 nM JQ1 by chemiluminescent enzyme immunoassay relative to compound alone. The class given is cell-based. Conditions: filed as activator. In a few lines: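 U1 cells at 5 × 10^5 cells/ml incubated 48 h with test agent alone or plus 100 nm JQ1. Supernatant p24 antigen quantified by automated immunoassay. Fold reactivation computed versus the same agent without JQ1. Mean ± S.D. of three independent experiments.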

Data set [6] has the same target. Nature of the data set: Synergistic activation of PKC in CD4+ T-cells purified from HIV-infected patient assessed as increase in transcription of HIV mRNA at 1 uM incubated for 24 hrs in presence of 1 uM JQ1 by qRT-PCR method. Conditions: CD4+ T cell, filed as activator. It is filed as cell-based. A digest of the protocol: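 CD4+ T-cells purified from PBMC of patients on cART for at least 5 years with plasma viral load <20 copies/ml. Cells plated at 2.5 × 10^6 cells/ml and treated 24 h, alone or with 1 μm JQ1. Intracellular HIV RNA measured by qRT-PCR against a plasmid standard curve, normalised per ng input RNA, relative to untreated cells. Synergy assessed by Bliss independence model.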
For orientation: Real-time PCR tracks product formation cycle by cycle.

Data set [7] deals with ACH-2 cell line. Kind of data set: Induction of apoptosis in human ACH-2 cells at 1 uM incubated for 48 hrs after pre-incubated for 2 hrs with 20 uM caspase inhibitor Q-VD-Oph by propidium iodide/annexin-V staining based flow cytometry. It is filed as functional, cell-based. A digest of the protocol: (§1)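 ACH-2 or U1 cells pretreated 2 h with 20 µM pan-caspase inhibitor Q-VD-Oph, then exposed to 1 µM compound for 48 h. Annexin-V/PI staining by flow cytometry; apoptotic proportions compared with and without Q-VD-Oph. Mean ± S.D.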

The subject of data set [8] is U1. Kind of data set: Induction of apoptosis in human U1 cells at 1 uM incubated for 48 hrs after pre-incubated for 2 hrs with 20 uM caspase inhibitor Q-VD-Oph by propidium iodide/annexin-V staining based flow cytometry. The class given is functional, cell-based. A digest of the protocol:
as §1

Data set [9] relates to U1. Kind of data set: Induction of apoptosis in human U1 cells at 1 uM incubated for 48 hrs after pre-incubated for 2 hrs with 20 uM caspase inhibitor Q-VD-Oph by propidium iodide/annexin-V staining based flow cytometry relative to compound alone control. The class given is functional. Also on record: scale not given: the % may be the effect or the level left. A digest of the protocol: as §1

Data set [10] has as its target T1, Protein kinase C (PKC) (Homo sapiens). Nature of the data set: Activation of PKC in CCL19-induced human CD4+ T-cells infected with latent HIV-1 assessed as reversal of HIV-1 latency by measuring increase in p24 antigen level at 1 uM incubated for 48 hrs by chemiluminescent enzyme immunoassay. It is filed as cell-based. Conditions: CD4+ T cell, filed as activator.

The target is the same in data set [11]. Kind of data set: Activation of PKC in human J-Lat 6.3 cells infected with latent HIV-1 assessed as reversal of HIV-1 latency by measuring increase of GFP-positive cells at 10 uM in presence of pan-PKC inhibitor Go-6983 incubated for 24 hrs by flow cytometry. It is filed as cell-based. In a few lines:
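J-Lat 6.3 cells pretreated 3 h with a PKC inhibitor: Gö 6983 1 µM, Gö 6976 1 µM, GF 109203X 1 µM, PKCθ/δ inhibitor 10 µM, or Rottlerin 1 µM. Then exposed to 10 µM compound for 24 h; GFP-positive cells counted by flow cytometry. Mean ± S.D.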

The nature of data set [12]: Toxicity in human CD4+ T-cells assessed as increase in ratio of CD25+ cells incubated for 24 hrs by flow cytometry. Conditions: cd4+ t cell. The class given is cell-based. A digest of the protocol: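 Primary CD4+ T-cells from healthy donors treated with drug for 24 h. Cells stained with anti-CD25 and anti-CD69 antibodies (plus CD3, CD4, HLA-DR) for 30 min on ice, then marker-positive proportions quantified by flow cytometry.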

A short description of data set [13]: Toxicity in human CD4+ T-cells assessed as elevation of supernatant cytokine concentrations of IL-2 incubated for 24 hrs by bead-based immunoassay. Conditions: cd4+ t cell. A digest of the protocol:
(§2)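 Purified CD4+ T-cells from healthy donors treated 24 h with 1 μm drug, 1 μm JQ1, or the combination. IL-2, IL-5, IL-6, IL-13, TNFα and IFN-γ in supernatants measured by flow-cytometry bead-based Th1/Th2 immunoassay. Run in duplicate.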

The nature of data set [14]: Toxicity in human CD4+ T-cells assessed as elevation of supernatant cytokine concentrations of TNFalpha incubated for 24 hrs by bead-based immunoassay. Conditions: cd4+ t cell. A digest of the protocol: as §2
A short description of data set [15]: Toxicity in human CD4+ T-cells assessed as elevation of supernatant cytokine concentrations of IFNgamma incubated for 24 hrs by bead-based immunoassay. Conditions: cd4+ t cell. A digest of the protocol:
as §2

Data set [16] can be described thus: Toxicity in human CD4+ T-cells assessed as increase in dead cells at 1 uM in presence of JQ1. Conditions: cd4+ t cell. It is filed as cell-based. A digest of the protocol: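 Primary cells exposed 24 h to 1 μm drug, 1 μm JQ1, or both (1 μm each). Dead cells scored by propidium iodide staining.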
A further data set concerns J-Lat 6.3. Kind of data set: Induction of apoptosis in human J-Lat 6.3 cells at 1 uM incubated for 48 hrs by propidium iodide/annexin-V staining based flow cytometry (reference value: 3.16%). It is filed as functional.
Data set [17] has as its system ACH-2 cell line. Kind of data set: Induction of apoptosis in human ACH-2 cells assessed as caspase-3 activation at 1 uM incubated for 24 hrs by flow cytometry. The class given is functional. In a few lines:
(§3)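 Cells fixed in 1% paraformaldehyde, permeabilized, stained 30 min on ice with anti-active caspase-3 mAb, and analysed by flow cytometry. Three independent experiments.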

A short description of data set [18]: Induction of apoptosis in human CEM A3.01 cells assessed as caspase-3 activation at 1 uM incubated for 24 hrs by flow cytometry. The class given is functional. A digest of the protocol:
as §3

Data set [19] relates to ACH-2 cell line. Nature of the data set: Induction of apoptosis in human ACH-2 cells assessed as cleaved-PARP level at 1 uM incubated for 24 hrs by flow cytometry (reference value: 1.64%). The class given is functional. In a few lines:
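Cells fixed, permeabilized, stained on ice with anti-cleaved PARP (Asp-214) mAb; % cleaved-PARP cells by flow cytometry. Means ± S.D. of three independent experiments.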

For data set [20], the system named is U1. Kind of data set: Induction of apoptosis in human U1 cells assessed as caspase-3 activation at 1 uM incubated for 24 hrs by flow cytometry (reference value: 1.86%). It is filed as functional. In a few lines: as §3

Activity calls are given as the source filed them. The rule behind the calls is not given here.

As for `CCCCCCCCCCc1ccc2c(c1)N(C)[C@@H](C(C)C)C(=O)N[C@H](CO)C2`, in [1], the cytotoxic concentration (CC50) at 48 h came to 21.1 µM. The result in data set [2], in data set [3] and in [10] was Active. Further, the Activity in data set [4] was 42.2%; with U1 [9], 20%; in data set [12], “Non-Toxic”; in data set [13] it was “Toxic”; in [14] it was “Toxic”; in data set [15], “Toxic”. In addition, the Activity result in data set [16] is “Non-Toxic”; in the data set with J-Lat 6.3, 17%; with ACH-2 cell line [17], 23%; in [18] it was 2.01%; with ACH-2 cell line [19], 21.5%; in the data set on U1 [20] it was 7.7%. Besides, the fold change (FC) stood at 4.5 in data set [5] and 13.2 in data set [6]. The outcome (in the data set with ACH-2 cell line [7]; in the data set on U1 [8]; in data set [11]) was inactive.

What is called CC50 is the concentration at which the toxic effect on the cells reaches its halfway point.
